Values after ≈ are worked out from the molar mass of the structure shown. Values belong to the compound of their own block, whether it stands above or below them.
Key:
Solubility of DHA-dFdC = format: physicochemical
Outline: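 Indirect aqueous solubility used isopropyl myristate (IPM)/water partitioning. Saturated IPM solution was centrifuged (14,000 rpm, 10 min) and the supernatant measured by HPLC after methanol dilution (A1). Water was added at Vwater/VIPM 10, vortexed 5 min, left 15 min and centrifuged (14,000 rpm, 15 min). The IPM layer was re-assayed (A2) and the partition coefficient calculated from A1, A2 and the volume ratio.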

[1] = test system: dFdC-sensitive cancer cell lines; details: various dFdC-sensitive cancer cell lines; cited from earlier work
Panc-02 cells = assay: MTT cytotoxicity assay; format: cell-based, mouse; details: Panc-02, high concentrations (10-100 μM)
Outline: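 Cells seeded at 1500/well and left overnight at 37°C, 5% CO2. Treated with serial concentrations of test compound, dFdC, DHA or 1:1 molar dFdC+DHA (lipids in DMSO, dFdC in medium). Exposure: Panc-1-luc 24 h, Panc-02 48 h, BxPC-3 72 h. In a separate Panc-02 run, 10-100 μM for 4 h. Survival read by MTT; IC50 obtained by curve fitting.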

[2] = test system: Panc-1-luc human pancreatic tumors implanted SC; assay: Antitumor activity in mice with subcutaneous Panc-1-luc tumors; format: in vivo, athymic nude mice; details: IP twice a week; DHA-dFdC 50 mg/kg or molar equivalent doses
Outline: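 Male athymic nude mice (6-8 weeks) received SC injections of 5 × 10^6 Panc-1-luc cells in DMEM/Matrigel 1:1 (v/v) in the right flank. At 5-7 mm tumours (day 5), mice were randomised into 5 groups (n = 5-6). Groups got IP test compound at 50 mg/kg or molar equivalents. The vehicle was Tween 80/ethanol/water 1:0.52:8.48 with 5% w/v mannitol (dFdC in 5% mannitol). Dosing was twice weekly, up to six times. Caliper volumes were V = ½ × L1 × L2 × L2.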

tumor cells in culture = details: many tumor cells in culture; cited from earlier work
[3] = Pancreatic tissue levels and biodistribution after IV injection; format: in vivo, BALB/c mice; details: mouse pancreas, IV 75 mg/kg, noncompartmental
Outline: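 Healthy female BALB/c mice (17-20 weeks) received 75 mg/kg IV in Tween 80/ethanol/5% mannitol aqueous solution. Mice were euthanized at six time points from 5 to 300, n = 3-4 each. Pancreas was homogenized, extracted with ethyl acetate and analysed by HPLC: methanol/1% acetic acid 85:15, 1.2 ml/min, detection 300 nm.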

[4] = test system: orthotopic Panc-1-luc pancreatic tumors; assay: Antitumor activity in mice with orthotopic Panc-1-luc tumors; format: in vivo, athymic nude mice
Outline: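 Male athymic nude mice (6-8 weeks) received ~50 μl of Panc-1-luc cells (~2 × 10^7/ml in 1:1 DMEM/Matrigel) into the pancreas under isoflurane anaesthesia. After four weeks, randomised (n = 5-7) to test compound (Tween 80/ethanol/water, 5% w/v mannitol), dFdC at molar equivalent (~0.087 […], 5% mannitol) or untreated. IP twice weekly, seven doses in total. Tumours dissected and weighed 30 days after first dose.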

Panc-1-luc cells = details: cited from earlier work
[5] = cited from earlier work

Solubility in water (Solubility of DHA-dFdC; direct method): 1.38 ± 1.60 µg/mL (≈ 2.61 µM) | Solubility in water (Solubility of DHA-dFdC; indirect method (IPM/water partitioning), room temperature): 1.39 ± 0.10 µg/mL (≈ 2.62 µM)
Structure (SMILES): CCCCCCCCCCCCCCCCCC(=O)Nc1ccn(C2OC(CO)C(O)C2(F)F)c(=O)n1 (centres unmarked) [4-(N)-stearoyl dFdC]
Cytotoxicity compared with dFdC [1]: not significantly more cytotoxic than dFdC

Structure (SMILES): CC/C=C\C/C=C\C/C=C\C/C=C\C/C=C\C/C=C\CCC(=O)O [DHA, Cis-4,7,10,13,16,19-docosahexaenoic acid]
Cytotoxicity after 4 hours of coincubation (Panc-02 cells): did not show significant cytotoxicity | Tumor growth compared with vehicle control [2]: did not significantly inhibit the tumor growth

Structure (SMILES): CC/C=C\C/C=C\C/C=C\C/C=C\C/C=C\C/C=C\CCC(=O)O[C@@H](C(=O)O[C@H]1C[C@@]2(O)[C@@H](OC(=O)c3ccccc3)[C@@H]3[C@]4(OC(C)=O)CO[C@@H]4C[C@H](O)[C@@]3(C)C(=O)[C@H](OC(C)=O)C(=C1C)C2(C)C)[C@@H](NC(=O)c1ccccc1)c1ccccc1 [DHA-paclitaxel conjugate]
Cytotoxicity compared with paclitaxel (tumor cells in culture): not more cytotoxic than paclitaxel alone

Structure (SMILES): Cl.Nc1ccn([C@@H]2O[C@H](CO)[C@@H](O)C2(F)F)c(=O)n1 [dFdC, 2′, 2′-difluorodeoxycytidine HCl]
AUC0 -∞ in pancreas [3]: 787.71 µg·min/g | Tumor growth compared with vehicle control [2]: did not significantly inhibit the tumor growth | Tumor growth ([4]; IP twice a week, DHA-dFdC 50 mg/kg, dFdC molar equivalent): did not show significant activity | Cleaved lamin-A positive staining in tumors ([4]; compared with untreated mice): not different from that in mice that were left untreated | Sensitivity of Panc-1 tumor cells (Panc-1-luc cells): resistant | Loss of dFdC by deamination ([5]; after intravenous administration): about 90% | Administered dFdC excreted in the urine [5]: More than 99% | Unchanged dFdC in the urine [5]: 5%
